The source of these data is ChEMBL document CHEMBL1135535, “Discovery and optimization of a series of carbazole ureas as NPY5 antagonists for the treatment of obesity” (J Med Chem, 2002).

As usually defined, the IC50 is the concentration that gives 50% inhibition.

The test system of assay [1] is Salmonella typhimurium. The assay can be described thus: Ames activity in TA 98+S9, expressed as maximum fold increase in mutation frequency. Type of assay: functional, Salmonella enterica subsp. enterica serovar Typhimurium. An outline of the steps:
(§1)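 Salmonella typhimurium TA98 plate incorporation assay with S9 mix. The S9 is the postmitochondrial fraction of livers from Aroclor 1254-treated Sprague–Dawley rats, supplemented with cofactors for NADPH generation. Tested across 6–2000 μg/plate. The value is the maximum increase in mutation frequency relative to background across that dose range.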

The target of assay [2] is T1, Neuropeptide Y receptor type 5 (Homo sapiens, UniProt Q15761).
T1 sequence (Q15761 whole entry): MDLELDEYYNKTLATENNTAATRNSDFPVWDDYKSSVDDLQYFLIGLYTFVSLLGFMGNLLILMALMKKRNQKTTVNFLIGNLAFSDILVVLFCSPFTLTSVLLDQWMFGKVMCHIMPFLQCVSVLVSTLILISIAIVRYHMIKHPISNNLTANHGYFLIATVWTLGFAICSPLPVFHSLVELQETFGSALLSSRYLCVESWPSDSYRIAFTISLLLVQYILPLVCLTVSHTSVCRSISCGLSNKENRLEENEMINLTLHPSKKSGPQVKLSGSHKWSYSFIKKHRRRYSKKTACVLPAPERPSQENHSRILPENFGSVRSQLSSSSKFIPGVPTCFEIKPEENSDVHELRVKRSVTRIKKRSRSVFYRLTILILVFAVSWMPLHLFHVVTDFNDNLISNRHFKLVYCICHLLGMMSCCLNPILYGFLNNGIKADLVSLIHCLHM
The assay can be described thus: Binding affinity to the human Neuropeptide Y receptor Y5 (NPY5). A digest of the protocol:
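Membranes from Hi5 insect cells infected 48 h with baculovirus carrying rat or human NPY-5 receptor, prepared by sonication in hypotonic Tris/EDTA/sucrose buffer and harvested on a 41% sucrose cushion. 0.01 µCi [125I]PYY incubated with membranes and compound in HEPES buffer (CaCl2, MgCl2, 0.5% BSA, pH 7.4) for 2 h at room temperature. Filtered onto PEI-treated GF/C plates, then scintillation counted.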

Assay [3] relates to Salmonella typhimurium. The assay can be described thus: Ames activity in TA 98+S9, expressed as maximum fold increase in mutation frequency; NI means no increase. The assay is classed as functional, organism-based. The settings on record: Salmonella enterica subsp. enterica serovar Typhimurium. A digest of the protocol:
as §1

Assay [4] has as its system Salmonella typhimurium. Briefly: Mutagenicity (Ames activity) for Salmonella Typhimurium TA100 in the presence of rat liver S9 mix, at 100 ug/plate conc. Type of assay: functional, Salmonella enterica subsp. enterica serovar Typhimurium. A digest of the protocol:
(§2)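 Ames plate incorporation assay with S. typhimurium TA98 and TA100, run as described by Maron and Ames. Metabolic activation used S9 mix from livers of Aroclor 1254-treated Sprague–Dawley rats with an NADPH-generating cofactor system. Test substance given at 3.3–100 µg/plate. Read-out was revertant colonies per plate against a solvent control.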

In assay [5] the test system is Salmonella typhimurium. Briefly: Mutagenicity (Ames activity) for Salmonella Typhimurium TA100 in the presence of rat liver S9 mix, at 10 ug/plate conc. The assay is classed as functional, Salmonella enterica subsp. enterica serovar Typhimurium. An outline of the steps:
as §2

For assay [6], the system named is Salmonella typhimurium. Briefly: Mutagenicity (Ames activity) for Salmonella Typhimurium TA98 in the presence of rat liver S9 mix, at 10 ug/plate conc. The assay is classed as functional, Salmonella enterica subsp. enterica serovar Typhimurium. A digest of the protocol:
as §2

Assay [7] has as its system Salmonella typhimurium. The assay can be described thus: Mutagenicity (Ames activity) for Salmonella Typhimurium TA98 in the presence of rat liver S9 mix, at 33 ug/plate conc. Type of assay: functional, Salmonella enterica subsp. enterica serovar Typhimurium. An outline of the steps:
as §2

The subject of assay [8] is Salmonella typhimurium. Briefly: Mutagenicity (Ames activity) for Salmonella Typhimurium TA98 in the presence of rat liver S9 mix, at 100 ug/plate conc. Type of assay: functional, Salmonella enterica subsp. enterica serovar Typhimurium. A digest of the protocol: as §2
Assay [9] concerns Salmonella typhimurium. The assay can be described thus: Mutagenicity (Ames activity) for Salmonella Typhimurium TA100 in the presence of rat liver S9 mix, at 33 ug/plate conc. Type of assay: functional, Salmonella enterica subsp. enterica serovar Typhimurium. An outline of the steps:
as §2

Assay [10] concerns Salmonella typhimurium. The assay can be described thus: Mutagenicity (Ames activity) for Salmonella Typhimurium TA100 in the presence of rat liver S9 mix, at 3.3 ug/plate conc. The assay is classed as functional, Salmonella enterica subsp. enterica serovar Typhimurium. A digest of the protocol: as §2
Assay [11] deals with Salmonella typhimurium. The assay can be described thus: Mutagenicity (Ames activity) for Salmonella Typhimurium TA98 in the presence of rat liver S9 mix, at 3.3 ug/plate conc. The assay is classed as functional, Salmonella enterica subsp. enterica serovar Typhimurium. An outline of the steps: as §2

Molecules are shown by their SMILES.

In the assay with Salmonella typhimurium [1], `CC(C)(C)Cn1c2ccccc2c2cc(N)ccc21` displayed a Mutation frequency of 5. Molecule `O=C(CCc1ccncc1)Nc1ccc2[nH]c3ccccc3c2c1` had an IC50 in assay [2] of 230 nM. With `O=C(CSc1ccncc1)Nc1ccc(C(=O)c2ccccc2)cc1`, in [2], the IC50 came to 350 nM. As for `CCOc1c(NC(=O)N2CCOCC2)ccc2c1c1ccccc1n2C(C)C`, in assay [2], the half-inhibitory concentration (IC50) was determined as 270 nM. In the case of `CC(C)c1c(NC(=O)N2CCOCC2)ccc2c1c1ccccc1n2C(C)C`, in assay [2], the half-maximal inhibitory concentration (IC50) came out at 770 nM. In assay [2], `CC(=O)n1c2ccccc2c2cc(NC(=O)CCc3ccncc3)ccc21` showed an IC50 of 3 nM. Still for that read-out and setting: under `CCn1c2ccccc2c2cccc(NC(=O)CCc3ccncc3)c21` stands 440 nM; under `O=C(CCc1ccncc1)Nc1ccc(C(=O)c2ccccc2)cc1`, 300 nM. The molecule `CC(C)n1c2ccc(N)cc2c2cc(F)ccc21` registered a Mutation frequency in the assay on Salmonella typhimurium [1] of 15. `CCn1c2ccccc2c2cc(C(=O)NCCc3ccncc3)ccc21` displayed an IC50 in assay [2] of 700 nM. With `CCn1c2ccccc2c2c(NC(=O)CCc3ccncc3)cccc21`, the IC50 in [2] is above 10000 nM. In the assay on Salmonella typhimurium [1], `Cc1cccc2c3cc(N)ccc3n(C(C)C)c12` showed a Mutation frequency of 6. `Cc1cc2c(c(C)c1N)c1ccccc1n2C(C)C`: the NI result with Salmonella typhimurium [3] is “no increase”. For the molecule `CC(C)n1c2ccc(F)cc2c2cc(NC(=O)N3CCOCC3)ccc21`, the IC50 in assay [2] is 3 nM. The same measure, in the same setting: under `CS(=O)(=O)n1c2ccccc2c2cc(NC(=O)CCc3ccncc3)ccc21` stands 1 nM; under `CCn1c2ccccc2c2cc(N(C)C(=O)CCc3ccncc3)ccc21`, 2200 nM; under `CC(C)n1c2ccccc2c2cc(NC(=O)CCc3ccncc3)ccc21`, 1 nM.

With `Cc1cccc2c3cc(NC(=O)N4CCOCC4)ccc3n(C(C)C)c12`, the IC50 in [2] was found to be 2 nM.

In the case of `CC(C)n1c2ccccc2c2cc(N)ccc21`, the Mutation frequency with Salmonella typhimurium [1] is listed as 3. The molecule `CCn1c2ccccc2c2cc(CC(=O)NCc3ccncc3)ccc21` showed an IC50 in assay [2] of 2250 nM. For `CCn1c2ccccc2c2cc(N)ccc21`, the “Revertant colonies per plate” value was 483 with Salmonella typhimurium [4]; 358 in the assay with Salmonella typhimurium [5]; 1416 with Salmonella typhimurium [6]; 1227 in the assay on Salmonella typhimurium [7]; 897 in the assay on Salmonella typhimurium [8]; 466 with Salmonella typhimurium [9]. Moreover, the “Revertant colonies per plate” value in the assay on Salmonella typhimurium [10] is on record as 192; in the assay with Salmonella typhimurium [11], 623. Also, the Mutation frequency in the assay with Salmonella typhimurium [1] was 43. In turn, `O=C(Nc1ccc2c(c1)c1ccccc1n2C1CCOC1)N1CCOCC1` (stereo unspecified) had an IC50 in assay [2] of 40 nM. `CS(=O)(=O)n1c2ccccc2c2cc(NC(=O)N3CCOCC3)ccc21`: the IC50 in assay [2] came to 15 nM.
